Assay results taken from ChEMBL document CHEMBL1157882, “Novel 2-[(benzylamino)methyl]pyrrolidine-3,4-diol derivatives as alpha-mannosidase inhibitors and with antitumor activities against hematological and solid malignancies” (Bioorg Med Chem, 2010).
Activity calls are given as the source filed them. No cut-off for these calls is given here.

How the values were obtained:
[1] = molecular target: Glucoamylase (Aspergillus niger) (UniProt P69328); assay: Inhibition of amyloglucosidase from Aspergillus niger at 1 mM at pH 5
Outline: (§1)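 Glycosidase panel of commercial enzymes assayed at each enzyme's optimal pH with compound at 1 mM; percentage inhibition of enzyme activity calculated.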

Canavalia ensiformis = assay: Inhibition of beta-N-acetylglucosaminidase from jack bean at pH 5; parameters: concentration or dose not given beside the values; settings: concentration not given here
[2] = Cytotoxicity against human U87 cells after 72 hrs by colorimetric assay; type: functional, cell-based, U-87MG ATCC; settings: Homo sapiens, U-87 MG, 72 h; read-out: IC50
Outline: (§2)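 Cells grown in McCoy's medium (adherent lines) or RPMI-1640 (U266), each with 10% FBS, L-glutamine and antibiotics, at 37 °C in 5% CO₂. Compound dissolved as a 100 mM DMSO stock, final DMSO ≤0.4%. Cells were exposed for 72 h across a 10^-2 to 400 µM range. Viability was read by CellTiter 96 Aqueous (2–4 h incubation, absorbance 490 nm). Triplicate wells; IC50 from curve fitting.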

PC-3 = assay: Cytotoxicity against human PC3 cells after 72 hrs by colorimetric assay; type: functional, cell-based; settings: Homo sapiens, PC-3, 72 h; read-out: IC50; outline: as §2
BT-474 = assay: Cytotoxicity against human BT474 cells after 72 hrs by colorimetric assay; type: functional, cell-based; settings: Homo sapiens, BT-474, 72 h; read-out: IC50; outline: as §2
SK-BR-3 [3] = assay: Cell cycle arrest in human SKBR3 cells by accumulation of cells at G1 phase at 50 uM after 48 hrs by propidium iodide-staining based flow cytometry (reference value: 54%); type: functional
SK-BR-3 [4] = assay: Cell cycle arrest in human SKBR3 cells by accumulation of cells at G1 phase at 200 uM after 48 hrs by propidium iodide-staining based flow cytometry (reference value: 54%); type: functional
SK-BR-3 [5] = assay: Decrease in CDC25 mRNA level in human SKBR3 cells at 50 uM after 12 hrs by TLDA; type: functional, cell-based
Outline: (§3)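 SKBR3 or MCF7 cells, 2×10⁵/well, treated with 50 µM for 12 h. Total RNA was column-purified and reverse-transcribed with random hexamers, then assayed on TaqMan low-density arrays. Expression was normalised to RPLP0, with fold change versus DMSO-vehicle cells calculated as 2^-ΔΔCT. Q-PCR run in duplicate per gene.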

SK-BR-3 [6] = assay: Decrease in cyclinE1 mRNA level in human SKBR3 cells at 50 uM after 12 hrs by TLDA; type: functional, cell-based
Outline: (§4)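 SKBR3 and MCF7 cells seeded at 2 × 10⁵ per well, treated 12 h with 50 µM compound (DMSO stock); total RNA extracted, cDNA made with random hexamers, gene expression profiled by TaqMan low-density arrays (qPCR, duplicate per gene). Normalised to RPLP0; fold change versus DMSO vehicle-treated cells, calculated as 2^-ΔΔCT.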

SK-BR-3 [7] = assay: Decrease in hTERT mRNA level in human SKBR3 cells at 50 uM after 12 hrs by TLDA; type: functional, cell-based; outline: as §4
MCF7 [8] = assay: Decrease in CDC25 mRNA level in human MCF7 cells at 50 uM after 12 hrs by TLDA; type: functional, cell-based; outline: as §3
MCF7 [9] = assay: Increase in CDKN1C mRNA level in human MCF7 cells at 50 uM after 12 hrs by TLDA; type: functional, cell-based; outline: as §4
[10] = Cytotoxicity in human multiple myeloma cells assessed as viable cells at 100 uM after 24 hrs by annexin V/propidium iodide staining based flow cytometry (reference value: 48.2%); type: functional; settings: Multiple myeloma cell, read-out: Activity
[11] = Cytotoxicity in human multiple myeloma cells assessed as viable cells at 200 uM after 24 hrs by annexin V/propidium iodide staining based flow cytometry (reference value: 48.2%); type: functional; settings: Multiple myeloma cell, read-out: Activity
[12] = Cytotoxicity in human multiple myeloma cells assessed as early apoptotic cells at 100 uM after 24 hrs by annexin V/propidium iodide staining based flow cytometry (reference value: 0.1%); type: functional, Multiple myeloma cell
[13] = Cytotoxicity in human multiple myeloma cells assessed as early apoptotic cells at 200 uM after 24 hrs by annexin V/propidium iodide staining based flow cytometry (reference value: 0.1%); type: functional, Multiple myeloma cell
[14] = Cytotoxicity in human multiple myeloma cells assessed as pre-necrotic cells at 50 uM after 24 hrs by annexin V/propidium iodide staining based flow cytometry (reference value: 42.1%); type: functional, Multiple myeloma cell
[15] = Cytotoxicity in human multiple myeloma cells assessed as pre-necrotic cells at 100 uM after 24 hrs by annexin V/propidium iodide staining based flow cytometry (reference value: 42.1%); type: functional, Multiple myeloma cell
[16] = Cytotoxicity in human multiple myeloma cells assessed as pre-necrotic cells at 200 uM after 24 hrs by annexin V/propidium iodide staining based flow cytometry (reference value: 42.1%); type: functional, Multiple myeloma cell
[17] = Cytotoxicity in human B-CLL assessed as viable cells at 200 uM after 24 hrs by annexin V/propidium iodide staining based flow cytometry (reference value: 65.8 to 78%); type: functional; settings: read-out: Activity
[18] = Cytotoxicity in human B-CLL assessed as late apoptotic/necrotic cells at 50 uM after 24 hrs by annexin V/propidium iodide staining based flow cytometry (reference value: 10 to 14.7%); type: functional
[19] = molecular target: Alpha-galactosidase (Coffea arabica) (UniProt Q42656); assay: Inhibition of alpha-galactosidase from coffee beans at 1 mM at pH 6; outline: as §1
[20] = molecular target: T1, Beta-galactosidase (Aspergillus oryzae) (UniProt Q2U7N3); assay: Inhibition of beta-galactosidase from Aspergillus oryzae at 1 mM at pH 4; outline: as §1
T1 sequence (whole entry): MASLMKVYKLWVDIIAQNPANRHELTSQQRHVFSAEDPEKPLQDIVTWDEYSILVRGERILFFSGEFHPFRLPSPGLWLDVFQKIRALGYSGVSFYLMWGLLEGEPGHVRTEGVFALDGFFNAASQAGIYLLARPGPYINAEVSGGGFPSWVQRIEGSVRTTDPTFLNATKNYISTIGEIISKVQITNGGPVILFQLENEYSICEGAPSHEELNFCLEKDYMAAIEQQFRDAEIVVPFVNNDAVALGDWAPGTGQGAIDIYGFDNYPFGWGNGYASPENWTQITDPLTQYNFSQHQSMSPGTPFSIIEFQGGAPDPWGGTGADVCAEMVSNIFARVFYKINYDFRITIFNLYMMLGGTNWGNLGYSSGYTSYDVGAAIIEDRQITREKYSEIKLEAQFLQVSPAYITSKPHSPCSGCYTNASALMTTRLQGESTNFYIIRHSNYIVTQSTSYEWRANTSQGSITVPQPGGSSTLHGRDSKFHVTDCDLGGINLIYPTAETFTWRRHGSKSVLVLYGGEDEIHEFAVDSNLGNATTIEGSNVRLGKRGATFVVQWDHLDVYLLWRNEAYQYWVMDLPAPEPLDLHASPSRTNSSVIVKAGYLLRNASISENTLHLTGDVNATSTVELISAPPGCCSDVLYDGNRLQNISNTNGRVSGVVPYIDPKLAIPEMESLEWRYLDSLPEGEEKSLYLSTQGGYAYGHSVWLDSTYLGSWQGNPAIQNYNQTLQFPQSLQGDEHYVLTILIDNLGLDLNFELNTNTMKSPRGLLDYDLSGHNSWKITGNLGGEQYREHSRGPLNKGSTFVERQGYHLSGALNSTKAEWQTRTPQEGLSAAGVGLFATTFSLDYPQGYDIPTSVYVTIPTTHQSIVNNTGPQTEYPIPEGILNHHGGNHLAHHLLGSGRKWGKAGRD

Glucoamylase (Aspergillus niger), sequence (P69328 whole entry): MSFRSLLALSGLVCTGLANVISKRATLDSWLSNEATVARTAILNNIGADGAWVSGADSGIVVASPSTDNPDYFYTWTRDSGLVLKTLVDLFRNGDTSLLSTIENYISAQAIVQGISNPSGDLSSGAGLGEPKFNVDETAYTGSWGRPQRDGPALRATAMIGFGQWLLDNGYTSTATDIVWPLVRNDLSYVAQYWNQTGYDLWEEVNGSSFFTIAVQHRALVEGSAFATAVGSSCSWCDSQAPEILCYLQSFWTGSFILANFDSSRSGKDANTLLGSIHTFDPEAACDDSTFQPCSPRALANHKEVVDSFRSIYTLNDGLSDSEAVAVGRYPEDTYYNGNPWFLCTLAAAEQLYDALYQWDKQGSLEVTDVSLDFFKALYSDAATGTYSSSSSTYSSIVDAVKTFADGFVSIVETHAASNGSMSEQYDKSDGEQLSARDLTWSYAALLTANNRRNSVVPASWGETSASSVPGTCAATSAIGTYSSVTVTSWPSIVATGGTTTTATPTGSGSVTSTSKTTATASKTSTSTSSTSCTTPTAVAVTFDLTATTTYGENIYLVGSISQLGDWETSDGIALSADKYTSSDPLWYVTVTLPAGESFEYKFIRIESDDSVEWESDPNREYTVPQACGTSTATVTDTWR
Alpha-galactosidase (Coffea arabica), sequence (Q42656 16-378 limits assumed): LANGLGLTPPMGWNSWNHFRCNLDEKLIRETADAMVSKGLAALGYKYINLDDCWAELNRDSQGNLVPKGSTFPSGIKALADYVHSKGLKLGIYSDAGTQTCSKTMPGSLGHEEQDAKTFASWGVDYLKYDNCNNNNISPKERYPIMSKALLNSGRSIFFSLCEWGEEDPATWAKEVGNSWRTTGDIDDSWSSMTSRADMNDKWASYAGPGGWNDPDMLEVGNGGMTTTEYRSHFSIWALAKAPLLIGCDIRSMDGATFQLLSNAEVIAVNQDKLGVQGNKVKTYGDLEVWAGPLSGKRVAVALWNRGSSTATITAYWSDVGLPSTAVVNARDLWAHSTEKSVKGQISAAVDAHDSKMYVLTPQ

Structure (SMILES): OC[C@H](NC[C@H]1NC[C@H](O)[C@@H]1O)c1ccc(-c2ccc(C(F)(F)F)cc2)cc1
- inhibition [1]: < 10%
- inhibition (Canavalia ensiformis): < 10%
- IC50 [2]: 80 µM
- IC50 (PC-3): 132 µM
- IC50 (BT-474): 93 µM
- Activity (SK-BR-3 [3]): 57%
- Activity (SK-BR-3 [4]): 42%
- Activity (SK-BR-3 [5]): Active
- Activity (SK-BR-3 [6]): Active
- Activity (SK-BR-3 [7]): Active
- Activity (MCF7 [8]): Active
- Activity (MCF7 [9]): Active
- viability at 100 µM [10]: 27.6%
- viability at 200 µM [11]: 3%
- Activity [12]: 2.6%
- Activity [13]: 0.3%
- Activity [14]: 17%
- Activity [15]: 17%
- Activity [16]: 21.3%
- viability at 200 µM [17]: 1.6%
- Activity [18]: 10.1%
- inhibition [19]: < 10%
- inhibition [20]: < 10%
